# High-throughput results from PubChem.
# Rows were chosen to be rich in hits. Some 2.6% of all compounds tested hit in one or more screens of this group.
# SENP6 block = SENP6 protease inhibitors, primary screen, biochemical, luminescence, uHTS. Sentrin-specific protease 6 (Homo sapiens), Q9GZR1. hit rate 1.8% among 330,000. inhibition, % at 10 µM. Recombinant SENP6 catalytic domain, aminoluciferin luminescence;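 active means inhibition above about 50% at the single tested dose, limit read from the data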;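 further: plate controls were DMSO wells with enzyme for no effect and DMSO wells lacking enzyme for full effect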
# Target sequence (Q9GZR1 628-1112 limits assumed): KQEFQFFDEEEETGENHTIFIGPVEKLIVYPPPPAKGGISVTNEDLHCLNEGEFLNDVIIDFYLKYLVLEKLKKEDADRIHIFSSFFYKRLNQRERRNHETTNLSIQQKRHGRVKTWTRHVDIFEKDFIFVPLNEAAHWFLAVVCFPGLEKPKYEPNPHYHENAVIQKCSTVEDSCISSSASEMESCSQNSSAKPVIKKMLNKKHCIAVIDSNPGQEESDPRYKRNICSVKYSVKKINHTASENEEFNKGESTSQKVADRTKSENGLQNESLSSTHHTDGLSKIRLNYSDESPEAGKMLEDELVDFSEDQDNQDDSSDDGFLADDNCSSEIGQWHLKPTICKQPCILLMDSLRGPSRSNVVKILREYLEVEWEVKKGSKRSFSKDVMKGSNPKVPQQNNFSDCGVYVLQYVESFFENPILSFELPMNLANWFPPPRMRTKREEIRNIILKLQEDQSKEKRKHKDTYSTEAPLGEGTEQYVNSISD
# SENP7 block = SENP7 protease inhibitors, primary screen, biochemical, luminescence, uHTS | Sentrin-specific protease 7 (Homo sapiens), Q9BQF6 | recombinant SENP7, Z-RLRGG-aminoluciferin luminescence, 40 min | inhibition, % at 5 µM | hit rate 1.5% among 330,000 | AID 434973, 2010;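 active means inhibition above about 50% at the single test dose, limit read from the data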;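 further: plate controls were DMSO with enzyme for no effect and no enzyme buffer wells for full effect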
# SENP8 block-1 = SENP8 protease inhibitors, primary screen, biochemical, luminescence | hit rate 1.2% among 330,000 | AID 2540, 2010 | purified SENP8, Z-RLRGG-aminoluciferin cleavage | Sentrin-specific protease 8 (Homo sapiens), Q96LD8 | inhibition, % at 10 µM; in the data active means inhibition above about 50%
# SENP1 FRET inh = human SENP1 catalytic domain inhibitors, primary screen, biochemical, FRET, uHTS; hit rate 0.21% among 360,000; recombinant SENP1 catalytic domain, CyPet-SUMO1-YPet FRET cleavage; inhibition, % at 10 µM;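 active means inhibition at least 30% at 10 µM, raw YFP signal under a set limit, fluorescence ratio 0.5 to 1.5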;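 further: 0% = enzyme with DMSO and 100% = no enzyme wells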
# Target sequence (Q9P0U3 419-644 limits assumed): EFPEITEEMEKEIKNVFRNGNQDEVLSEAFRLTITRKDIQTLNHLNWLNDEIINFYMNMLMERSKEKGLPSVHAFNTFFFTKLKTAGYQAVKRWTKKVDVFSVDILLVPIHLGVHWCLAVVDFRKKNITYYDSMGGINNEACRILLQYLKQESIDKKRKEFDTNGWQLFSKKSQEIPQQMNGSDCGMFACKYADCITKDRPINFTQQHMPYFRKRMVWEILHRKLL
#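 Test system: recombinant human SENP1 catalytic domain, His6-tagged / Medium: pH 8 Tris buffer with EDTA, NaCl, BME, BSA, NP40, catalase / Also added: SUMO1 FRET substrate flanked by Cypet and Ypet, 25 nM / Times: 50 min reaction at room temperature / Signal: FRET, CFP and YFP emission / Control set: no-enzyme low control and enzyme-plus-DMSO high control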
# Platelet DG rel = inhibitors of platelet dense granule secretion, primary screen, cell-based, MLPCN, human platelets; human platelet-rich plasma, SFLLRN dense granule ATP release, luminescence; inhibition, %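 (compounds screened at 7.5 µM in platelet-rich plasma)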; hit rate 0.22% among 300,000; AID 1663, 2009;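 active means mean replicate score, as percent of positive control, at or above 50; inconclusive means mean below 50 but at least one replicate at or above 50; inactive means mean and every replicate below 50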
# SENP8 block-2 = human SENP8 protease inhibitors, primary screen, biochemical, fluorescence, Nedd8 protein substrate, uHTS. inhibition, % at 20 µM. Sentrin-specific protease 8 (Homo sapiens), Q96LD8. hit rate 0.64% among 360,000. recombinant SENP8; in the data active means inhibition mostly above about 40%, no sharp cut-off; inactive means mostly below about 27%
# SENP8 conf = SENP8 protease inhibitors, retest, confirmation, biochemical, luminescence, single concentration; shares compounds with SENP7 block; Recombinant SENP8, Z-RLRGG-aminoluciferin luminescence, 60 min; hit rate 40% among 6,200; inhibition, % at 12.5 µM;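 active means mean inhibition across replicates above about 50%, limit read from the data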
# SENP6 conf = SENP6 protease inhibitors, confirmation, biochemical, luminescence, single concentration; recombinant SENP6, Z-RLRGG-aminoluciferin luminescence; shares compounds with SENP7 block; inhibition, % at 12.5 µM; AID 488915, 2010; hit rate 58% among 6,200
# SENP7 confirm = SENP7 protease inhibitors, retest, confirmation, biochemical, luminescence, single concentration | shares compounds with SENP7 block | recombinant SENP7, Z-RLRGG-aminoluciferin luminescence, 40 min | inhibition, % at 12.5 µM | hit rate 69% among 6,200 | AID 488917, 2010
# Casp3 select = caspase-3 protease inhibitors, confirmation, selectivity assay for SENP inhibitor project, biochemical, single concentration; shares compounds with SENP7 block; purified caspase-3, Z-DEVD-aminoluciferin luminescence, 60 min; inhibition, % at 12.5 µM; hit rate 60% among 6,200; AID 488918, 2010;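 active means mean inhibition above about 50%, limit read from the data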;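 further: plate controls were enzyme with DMSO for no effect and wells without caspase-3 for full effect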
# SENP luc ctr = luminescence interference (SENP counter-screen). shares compounds with SENP7 block. Pre-incubated SENP8/Z-RLRGG-aminoluciferin, luciferase luminescence interference. inhibition, % at 12.5 µM. hit rate 39% among 6,200;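 active means mean inhibition above about 50% when retested at one dose, limit read from the data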;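 further: plate controls were DMSO wells with completed reaction for no effect and substrate without enzyme for full effect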
# Numbers without * were called inactive; ? = inconclusive; . = not tested or not shown.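 How the source made its calls, unless noted: active means mean inhibition above about 50% in the one-dose retest (limit read from the data); inactive means the rest.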
SMILES,SENP6 block,SENP7 block,SENP8 block-1,SENP1 FRET inh,Platelet DG rel,SENP8 block-2,SENP8 conf,SENP6 conf,SENP7 confirm,Casp3 select,SENP luc ctr
C=COC(=O)CSc1nc(-c2cccs2)ccc1C#N,56.9*,7.5,48.5,-23.1,.,-310.5,-4.7,70.1*,27.6,42.4,-5.0
COc1ccccc1NC(=O)CN1CCN(c2ccccn2)CC1,-1.8,9.8,4.3,2.0,5.5,5.6,.,.,.,.,.
COc1ccc(NC(=O)n2ncc3c(C)cccc32)cc1,74.1*,60.6*,72.1*,-0.3,4.1,32.7,84.1*,83.1*,95.2*,63.0*,72.8*
N#Cc1c(N2CCN(c3ccc(F)cc3)CC2)nc(N)c2c(N)nc3c(c12)CC(=O)N3C1CC1,.,.,.,-22.8,.,-328.5,.,.,.,.,.
O=C(O)c1ccc(N/N=C/c2ccncc2)cc1,90.0*,93.5*,85.4*,0.8,10.1,5.0,91.4*,92.6*,99.9*,87.5*,93.6*
CCCc1nc(SCC(=O)c2ccc3c(c2)NC(=O)CO3)[nH]c(=O)c1CC,.,.,.,0.1,.,4.6,.,.,.,.,.
O=C(O)CC(CC(=O)Nc1ccc(-n2ccc(C(F)(F)F)n2)cc1)c1ccccc1 (centres undefined),0.6,2.7,4.7,-0.9,-15.5,5.2,.,.,.,.,.
Cc1cc2ncc(-c3ccc(Cl)cc3)cn2n1,-1.4,30.1,39.3,1.4,9.1,2.4,.,.,.,.,.
CCOc1ccc(N=Cc2ccc(N(C)C)cc2)c(O)c1,.,.,.,26.5,.,-497.8,.,.,.,.,.
NC(=O)c1ccccc1OCC(=O)Nc1ccc(Cl)c(Cl)c1,51.6*,26.6,17.6,2.0,7.0,12.8,15.3,21.1,63.6*,23.8,11.0
NS(=O)(=O)c1ccc(CCNC/C=C/c2ccccc2)cc1,-14.6,9.0,8.3,-2.9,2.5,11.0,.,.,.,.,.
COc1cc(-c2ccc(Nc3ccccc3C(=O)O)c(OC)c2)ccc1Nc1ccccc1C(=O)O,73.8*,3.5,60.0*,-3.5,.,30.5,-9.1,55.0*,24.4,7.8,68.6*
Cc1occc1C(=O)N/N=C/C=C/c1ccccc1,58.4*,54.8*,43.3,-3.5,27.7,22.3,70.1*,68.3*,91.2*,86.2*,70.0*
CSc1ccc(CNC(=O)C2(C)CCCN2CC(C)C)cc1 (centres undefined),.,.,.,-10.5,.,8.7,.,.,.,.,.
O=C(NC(=O)c1ccccc1)Nc1ccc(Cl)cn1,26.5,72.3*,-0.1,1.5,-1.5,-2.0,-1.8,3.7,15.4,36.1,1.1
Fc1ccc(-n2nnc(-c3nccs3)n2)cc1,88.3*,91.3*,86.8*,-0.6,9.8,17.6,87.5*,91.8*,100.5*,96.2*,67.1*
CCCN1CCN(C(=O)c2noc3c2COc2ccc(C)cc2-3)CC1,40.3,10.7,29.3,1.6,5.4,-109.9,.,.,.,.,.
Cc1noc(C)c1C(=O)Nc1nc2ccc(F)cc2s1,0.2,100.4*,98.6*,-11.3,.,-70.8,97.0*,99.7*,103.1*,98.6*,47.5
Cc1sc(NC(=O)/C=C/c2ccco2)c(C(=O)O)c1C,72.9*,15.8,49.5,4.8,3.7,14.4,71.5*,69.2*,87.9*,84.7*,48.2
C=CCOc1ccc(/C=C/C(=O)OCC(=O)N2CCN(C(C)=O)CC2)cc1,2.2,-0.5,0.7,1.9,.,-6.9,.,.,.,.,.
CSc1ccc(/C=N/Nc2cccc(C(=O)O)c2)cc1,.,.,.,-7.4,.,-110.3,.,.,.,.,.
Cc1ccc(S(=O)(=O)Oc2ccccc2/C=N/NC(N)=S)cc1,-2.5,70.0*,-3.7,0.4,-3.4,15.0,5.7,6.4,-7.4,-2.8,-1.5
N#C/C(=C/c1ccc([N+](=O)[O-])cc1)C(N)=O,10.4,0.8,2.9,1.3,-4.4,0.1,.,.,.,.,.
COCCn1c(N)c(C(=O)OCc2ccccc2)c2nc3ccccc3nc21,73.1*,45.3,61.5*,-86.6,-1.9,-284.0,-13.7,8.1,8.5,-5.5,-0.2
Cc1cccc(OC(C)C(=O)OCC(=O)N2CCN(c3ccccc3)CC2)c1 (centres undefined),-4.5,-6.6,-9.1,4.0,.,6.6,.,.,.,.,.
SMILES,SENP6 block,SENP7 block,SENP8 block-1,SENP1 FRET inh,Platelet DG rel,SENP8 block-2,SENP8 conf,SENP6 conf,SENP7 confirm,Casp3 select,SENP luc ctr
O=C(/C=C/Nc1ccc(F)cc1)c1ccc(Oc2ncccn2)cc1,-16.4,-14.6,-1.4,-39.6,3.0,-288.9,.,.,.,.,.
COCCN(C(=O)Cn1nnc2ccccc21)C(C(=O)NC1CCCC1)c1ccc(OC)cc1OC (centres undefined),-4.6,1.6,5.1,4.2,6.0,23.8,.,.,.,.,.
Nc1nn(-c2cccc(F)n2)cc1-c1ccccc1,86.9*,91.6*,83.7*,0.5,1.6,7.2,-28.0,80.8*,97.2*,82.6*,26.9
CC(c1nnc(SCn2nnc3ccccc3c2=O)n1-c1ccc(Cl)cc1)N(C)C (centres undefined),-7.4,0.3,-0.7,0.2,2.7,5.4,.,.,.,.,.
COc1ccc(NC(=O)n2ncc3c(C)cccc32)cc1OC,38.0,17.9,25.1,3.4,5.4,27.2,.,.,.,.,.
Cc1nnc(NC(=O)CSc2nnc(C(C)NC(=O)c3ccccc3F)n2C)s1 (centres undefined),-3.2,-12.8,-1.7,0.4,8.4,10.7,.,.,.,.,.
N#C/C(=C/C1=C(N2CCOCC2)C(=C/c2ccccc2)/CC1)C(=O)Nc1ccccc1F,.,.,.,54.9,.,27.0,.,.,.,.,.
CCN(C(=O)c1ccc(NC(C)=O)cc1)c1ccccc1,-20.2,-2.9,-9.6,-5.4,0.0,7.9,.,.,.,.,.
CC1=NN(C(N)=S)C(=O)C1N=Nc1cccc(Cl)c1 (centres undefined),91.7*,65.5*,84.6*,1.3,-0.7,12.1,37.4,89.7*,99.7*,89.5*,88.0*
